Molecules are shown by their SMILES. Where two headings read alike, the source gives them in different places.

The text below walks through data of PMC9002156 (Journal of Biomedical Research, 2022).

The format of series [1] is in vitro ADME, human. As to conditions: mean±SD; for Found, after three-thaw cycles / Found, at –80 °C for 45 days / Found, plasma at room temperature for 8 hours: human plasma; for Found, extract at room temperature for 8 hours / Found, extract in the auto-sampler at 4 °C for 24 hours: plasma extract.
The nature of series [2]: Stability of stock solutions in acetonitrile. Format: physicochemical. As to conditions: in acetonitrile at −20 °C. A digest of the protocol: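 Separate acetonitrile stocks were made: 10 μg/mL for each analyte and 1 mg/mL for the internal standard. They were vortexed, briefly sonicated and stored at −20 °C. Analyte stability was examined after 2 months at −20 °C. Read-out was LC-MS/MS quantification.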

Series [3] in a line: Plasma concentrations in CAD patients after oral Plavix 75 mg. Format: in vivo. Conditions: human. In outline: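 Venous blood (3 mL) from CAD patients was drawn into EDTA/DTT tubes before dosing and at 0.5, 1, 2, 2.5, 3, 3.5, 6, 8, 12 and 24 h after dosing. MPB (500 mmol/L stock) was added at once, then spun 16 000 g for 10 min and held at −80 °C. Read-out was LC-MS/MS on C18 at 40 °C, 0.1% formic acid:acetonitrile (1:19), 1 mL/min. Thiol metabolite was measured as derivative. Calibration used peak area with internal standard, weighted 1/x2. Mean±SD, n=3.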

For another series, the system named is carboxylesterases. Conditions: cited from earlier work.
The subject of the next series is CYP2C19. Conditions: cited from earlier work.

Take `COC(=O)[C@H](c1ccccc1Cl)N1CCc2sccc2C1` [Clopidogrel, (+)-(S)-methyl 2-(2-chlorophenyl)-2-(6,7-dihydrothieno[3,2-c]pyridine-5(4H)-yl)acetate]: in series [1] (added 0.2 ng/mL), the “Found, after three-thaw cycles” value was found to be 0.2 ± 0.0 ng/mL; the “Found, at –80 °C for 45 days” value came to 0.2 ± 0.0 ng/mL; the “Found, plasma at room temperature for 8 hours” value came to 0.2 ± 0.0 ng/mL; the “Found, extract at room temperature for 8 hours” value was found to be 0.2 ± 0.0 ng/mL. Further, in series [1] (added 0.2 ng/mL), the “Found, extract in the auto-sampler at 4 °C for 24 hours” value was found to be 0.2 ± 0.0 ng/mL. Moreover, in series [1] (added 10 ng/mL), the “Found, after three-thaw cycles” value came out at 10.1 ± 0.8 ng/mL; the “Found, at –80 °C for 45 days” value was determined as 10.1 ± 0.2 ng/mL; the “Found, plasma at room temperature for 8 hours” value is 10.4 ± 0.8 ng/mL; the “Found, extract at room temperature for 8 hours” value amounted to 10.0 ± 1.4 ng/mL. Also, the “Found, extract in the auto-sampler at 4 °C for 24 hours” value in series [1] (added 10 ng/mL) came out at 10.0 ± 0.8 ng/mL. Also, in series [2], the “Time stock solutions were stable” value is on record as “at least 2 months”. For the same compound, in series [3], the Cmax came to 17 ng/mL. Moreover, the “Portion hydrolyzed into inactive metabolites by carboxylesterases” value in the series with carboxylesterases is reported as “approximately 85%”. Moreover, the “Contribution of CYP2C19 to metabolism, second step” value with CYP2C19 (2-Oxo-CLP to active metabolite) is given as 20%. Besides, in the series with CYP2C19 (clopidogrel metabolized to 2-Oxo-CLP), the “Contribution of CYP2C19 to metabolism, first step” value is on record as 45%.
Turning to `CC#C[C@]1(O)CC[C@H]2[C@@H]3CCC4=CC(=O)CCC4=C3[C@@H](c3ccc(N(C)C)cc3)C[C@@]21C` [IS, Mifepristone], the “Time stock solutions were stable” value in series [2] was “at least 2 months”.

Broadly, the Cmax is the maximum level reached in the sampled fluid or tissue.
